The values below come from paper PMC1976451 (Nucleic Acids Research, 2007).

Data set [1] deals with human β-globin thalassemic intron 2 mutated splice site at nucleotide 705 (pLuc705 cells). Briefly: Nuclear activity assay. The class given is cell-based. As to conditions: 24 h; for luciferase activity over the background: 1 μM, OptiMEM with or without 10% serum, RLU per microgram protein; for relative nuclear antisense activity in the oligoarginine, RX, RXR and RB panels: 1 and 5 μM; for luciferase activity compared with conjugates with 8 and 7 repeats: 10 μM; for luciferase activity in 60% serum: 60% serum-containing medium; for reduction of luciferase activity in 10% serum: versus 0% serum, R9−PMO data not shown. Put shortly: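 Splice-correction luciferase assay in pLuc705 cells, seeded 20 h before at 30 000 cells/well. Cells washed, then treated 24 h with conjugate at 1, 5 or 10 μM in OptiMEM with 0, 10, 30 or 60% serum. Lysed 30 min at 4°C, clarified at 1000g, and luminescence read after adding luciferase reagent. RLU normalised per μg protein (BCA). Mean ± SD of 6–9 points, three independent experiments.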

The test system of data set [2] is pLuc705 cells. Briefly: MTT cell viability assay. Particulars: for inhibition of cell proliferation by monomers: 500 μM each, individually or in combination. The class given is cell-based, human. A digest of the protocol: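 pLuc705 cells seeded 20 h before at 9000 cells/well. Exposed 24 h to 0, 2, 10, 20, 40 or 60 μM conjugate in OptiMEM with 10% serum; arginine and X monomers given at 500 μM alone or combined. Phase images taken first, then MTT at 0.5 mg/ml final for 4 h at 37°C and DMSO/0.01M HCl 10 min. A540 read; % viability relative to mean of untreated wells; six points, two experiments.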

In data set [3] the test system is pLuc705 cells. Briefly: Microscopic images of treated cells. As to conditions: 60 μM, OptiMEM with 10% serum, 24 h, ×100. The class given is cell-based, human. A digest of the protocol: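 pLuc705 cells seeded at 9000 cells/well 20 h before treatment, then exposed 24 h to conjugate or vehicle in OptiMEM with 10% serum. Phase-contrast images were taken directly in culture medium on an inverted microscope, before the MTT read-out on the same wells.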

Data set [4] concerns pLuc705 cells. Briefly: Propidium iodide membrane integrity. The class given is cell-based, human. Particulars: for membrane damage / PI histogram shift with 0.5 or 5 h treatment: 60 μM, 0.5 and 5 h; for effect of addition of 10% serum on membrane toxicity: (RX)8−PMO data not shown; for effect on membrane integrity at higher concentrations: up to 60 µM tested.
Data set [5] has as its system fresh rat red blood cells. Nature of the data set: Hemolysis assay. As to conditions: 60 μM, 1 h at 37°C, hemoglobin release (absorbance at 540 nm); four data points from two independent experiments. The class given is cell-based. A digest of the protocol:
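Fresh rat blood red cells exposed 1 h at 37°C to conjugate at 60 μM, with PBS as background and 0.005% TX-100 as positive control. Released hemoglobin read as absorbance at 540 nm. Mean ± SD of four data points from two independent experiments.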

For data set [6] the following is noted: cited from earlier work.
The subject of data set [7] is pLuc705 cells. Briefly: Cell uptake assay. As to conditions: 2 μM, media containing 30 and 60% serum. The class given is cell-based, human. A digest of the protocol:
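pLuc705 cells (HeLa stably carrying luciferase interrupted by β-globin intron 2 with mutated splice site at 705) seeded 20 h before at 100 000 cells/well. Treated 24 h with 2 μM 3′-carboxyfluorescein-tagged conjugate in OptiMEM with 0, 10, 30 or 60% serum. Trypsin 10 min at 37°C strips membrane-bound material, then cells are washed and analysed by flow cytometry. Mean fluorescence ± SD, six points, two independent experiments.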

In a further data set the test system is human liver HepG2 cells. Briefly: MTT toxicity in HepG2 cells. The class given is cell-based. As to conditions: up to 60 μM, data not shown. A digest of the protocol:
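HepG2 cells kept in RPMI 1640 with 2 mM L-glutamine, 100 U/ml penicillin and 10% FBS at 37°C, 5% CO2. Treatments were in OptiMEM with or without FBS. MTT added to a final 0.5 mg/ml for 4 h at 37°C. Most of the medium was replaced with DMSO containing 0.01M HCl for 10 min at 37°C. A540 was normalized to the mean of untreated wells.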

Entries after “also recorded” stand apart in the source; their conditions may differ.

As a reminder, the cell viability is a read-out of living cells in per cent, often relative to untreated cells. Read a high cell viability as better survival. Take `CC(=O)N[C@@H](CCCNC(=N)N)C(=O)NCCCCCC(=O)N[C@@H](CCCNC(=N)N)C(=O)NCCCCCC(=O)N[C@@H](CCCNC(=N)N)C(=O)NCCCCCC(=O)N[C@@H](CCCNC(=N)N)C(=O)NCCCCCC(=O)N[C@@H](CCCNC(=N)N)C(=O)NCCCCCC(=O)N[C@@H](CCCNC(=N)N)C(=O)NCCCCCC(=O)N[C@@H](CCCNC(=N)N)C(=O)NCCCCCC(=O)N[C@@H](CCCNC(=N)N)C(=O)NCCCCCC(=O)NCCC(=O)N1CCN(P(=O)(OC[C@@H]2CN(P(=O)(OC[C@@H]3CN(P(=O)(OC[C@@H]4CN(P(=O)(OC[C@@H]5CN(P(=O)(OC[C@@H]6CN(P(=O)(OC[C@@H]7CN(P(=O)(OC[C@@H]8CN(P(=O)(OC[C@@H]9CN(P(=O)(OC[C@@H]%10CN(P(=O)(OC[C@@H]%11CN(P(=O)(OC[C@@H]%12CN(P(=O)(OC[C@@H]%13CN(P(=O)(OC[C@@H]%14CN(P(=O)(OC[C@@H]%15CN(P(=O)(OC[C@@H]%16CN(P(=O)(OC[C@@H]%17CN(P(=O)(OC[C@@H]%18CN(P(=O)(OC[C@@H]%19CN(C(C)=O)C[C@H](n%20cnc%21c(N)ncnc%21%20)O%19)N(C)C)C[C@H](n%19ccc(N)nc%19=O)O%18)N(C)C)C[C@H](n%18cnc%19c(N)ncnc%19%18)O%17)N(C)C)C[C@H](n%17cc(C)c(=O)[nH]c%17=O)O%16)N(C)C)C[C@H](n%16cc(C)c(=O)[nH]c%16=O)O%15)N(C)C)C[C@H](n%15cnc%16c(=O)[nH]c(N)nc%16%15)O%14)N(C)C)C[C@H](n%14cnc%15c(N)ncnc%15%14)O%13)N(C)C)C[C@H](n%13ccc(N)nc%13=O)O%12)N(C)C)C[C@H](n%12cc(C)c(=O)[nH]c%12=O)O%11)N(C)C)C[C@H](n%11ccc(N)nc%11=O)O%10)N(C)C)C[C@H](n%10ccc(N)nc%10=O)O9)N(C)C)C[C@H](n9cnc%10c(N)ncnc%109)O8)N(C)C)C[C@H](n8cc(C)c(=O)[nH]c8=O)O7)N(C)C)C[C@H](n7cc(C)c(=O)[nH]c7=O)O6)N(C)C)C[C@H](n6ccc(N)nc6=O)O5)N(C)C)C[C@H](n5cc(C)c(=O)[nH]c5=O)O4)N(C)C)C[C@H](n4ccc(N)nc4=O)O3)N(C)C)C[C@H](n3ccc(N)nc3=O)O2)N(C)C)CC1` (some centres unmarked) [(RX)8−PMO]: in data set [1], the “luciferase activity over the background” value is 10–15 fold; the “relative nuclear antisense activity in the oligoarginine, RX, RXR and RB panels” value is reported as “highest nuclear antisense activities”. Moreover, the “relative nuclear activity at 2 μM” value in data set [1] (2 μM, OptiMEM with 10% serum, eleven conjugates with 0-8 X compared) is on record as “highest activity”. For the same compound, the “change of luciferase activity on addition of 10% serum” value (“change … of 10% serum” for short) in data set [1] (5 μM) is reported as “nearly doubled”. Also, in data set [1] (5 μM, OptiMEM with 10% serum, eleven conjugates with 0-8 X compared), the “relative nuclear activity at 5 μM” value is on record as “highest activities”. The cell viability in the data set with pLuc705 cells [2] (60 μM, OptiMEM with 10% serum, 24 h, mean of six data points) was determined as 40%. Also, in the data set on pLuc705 cells [3], the “appearance of treated cells (microscopic images)” value is “rounded and detached from the culture well”. Also, in the data set with pLuc705 cells [4], the “membrane damage / PI histogram shift with 0.5 or 5 h treatment” value is given as “little immediate membrane damage” and the “effect on membrane integrity at higher concentrations” value was “significantly affect membrane integrity”. For the same compound, the “effect of addition of 10% serum on membrane toxicity” value in the data set with pLuc705 cells [4] (24 h) is on record as “significantly reduced membrane toxicity”. Further, in data set [5], the hemolytic activity result is “compatible with red blood cells”. The “stability (of the peptide portion) in cells” value in data set [6] is “completely degraded”.
Take `NCCCCCC(=O)O` [X, 6-aminohexanoic acid]: in the data set with pLuc705 cells [2], the “inhibition of cell proliferation by monomers” value is “no inhibition of cell proliferation”.
For the compound `N=C(N)NCCC[C@H](N)C(=O)O` [arginine], the “inhibition of cell proliferation by monomers” value in the data set with pLuc705 cells [2] is recorded as “no inhibition of cell proliferation”.
RBRBRBB [(RB)3−PMO]: the “luciferase activity compared with conjugates with 8 and 7 repeats” value in data set [1] is reported as “much lower luciferase activity”.
On the same count and under the same terms, under RBRBRBRBRBB [(RB)5−PMO] stands “much lower luciferase activity”.
RBRBRBRBRBRBRBRBB [(RB)8−PMO]: the “change … of 10% serum” value in data set [1] (5 μM) is “nearly doubled”. The “stability (of the peptide portion) in cells” value in data set [6] is “only partially degraded”.
Consider RRRRRRRRRXB [R9−PMO], for which, in data set [1], the “luciferase activity in 60% serum” value was “no activity” and the “reduction of luciferase activity in 10% serum” value was “approximately 30%”.
As to RRRRRRRRXB [R8−PMO], in data set [1], the “luciferase activity in 60% serum” value is reported as “no activity” and the “reduction of luciferase activity in 10% serum” value was “approximately 30%”.
RXRRXRRXRRXRXB [(RXR)4−PMOF]: in the data set with pLuc705 cells [7], the “effect of higher serum concentrations on uptake” value is reported as “decreased”.
RXRRXRRXRRXRXB [(RXR)4−PMO]: in data set [1], the “luciferase activity over the background” value is 10–15 fold; the “relative nuclear antisense activity in the oligoarginine, RX, RXR and RB panels” value is recorded as “highest nuclear antisense activities”. Moreover, in data set [1] (5 μM), the “change … of 10% serum” value is given as “nearly doubled”. The “toxicity in HepG2 cells” value in the data set with human liver HepG2 cells is “dose-dependent inhibition of cell proliferation”. The “appearance of treated cells (microscopic images)” value with pLuc705 cells [3] is “rounded and detached from the culture well”. In addition, in the data set on pLuc705 cells [4], the “membrane damage / PI histogram shift with 0.5 or 5 h treatment” value is given as “slight shift towards the PI+ region; also recorded: little immediate membrane damage” and the “effect on membrane integrity at higher concentrations” value is listed as “significantly affect membrane integrity”. Further, in the data set with pLuc705 cells [4] (60 µM, 24 h, serum-free medium, flow cytometry), the “cells in the PI+ region” value worked out at 57%. Further, the “effect of addition of 10% serum on membrane toxicity” value in the data set on pLuc705 cells [4] (24 h) is given as “significantly reduced membrane toxicity”. The hemolytic activity result in data set [5] is “compatible with red blood cells”.
On to RXRXRXB [(RX)3−PMO], for which, in data set [1], the “luciferase activity compared with conjugates with 8 and 7 repeats” value was “much lower luciferase activity”.
For RXRXRXRXRXB [(RX)5−PMO], the “luciferase activity compared with conjugates with 8 and 7 repeats” value in data set [1] is on record as “much lower luciferase activity”.
